Data from ChEMBL document CHEMBL3632496, “Novel 2-Carbonylbenzo[b]thiophene 1,1-Dioxide Derivatives as Potent Inhibitors of STAT3 Signaling Pathway” (ACS Med Chem Lett, 2015).
Calls of active or inactive are those of the source. The rule behind the calls is not given here.

Legend:
DU-145 = assay: Cytotoxicity against human DU145 cells assessed as growth inhibition after 48 hrs by MTT assay; format: functional, cell-based; conditions: DU-145, 48 h
MDA-MB-231 = assay: Cytotoxicity against human MDA-MB-231 cells assessed as growth inhibition after 48 hrs by MTT assay; format: functional, cell-based; conditions: MDA-MB-231, 48 h
[1] = Cytotoxicity against human PANC1 cells assessed as growth inhibition after 48 hrs by MTT assay; format: functional, cell-based; conditions: PANC-1, 48 h
A549 = assay: Cytotoxicity against human A549 cells assessed as growth inhibition after 48 hrs by MTT assay; format: functional, cell-based; conditions: A549, 48 h
MCF7 = assay: Cytotoxicity against human MCF7 cells assessed as growth inhibition after 48 hrs by MTT assay; format: functional, cell-based; conditions: MCF7, 48 h
[2] = Cytotoxicity against human MDA-MB-435S cells assessed as growth inhibition after 48 hrs by MTT assay; format: functional, cell-based
[3] = target: Mitogen-activated protein kinase; ERK1/ERK2 (Homo sapiens) (UniProt P27361+P28482); assay: Inhibition of ERK1/2 phosphorylation in human MDA-MB-231 cells at 1 to 4 uM after 12 hrs by Western blot analysis; format: cell-based
[4] = target: Signal transducer and activator of transcription 3 (Homo sapiens) (UniProt P40763); assay: Inhibition of IL-6-induced STAT3 phosphorylation in overnight starved human MCF7 cells at 2 to 6 uM preincubated for 2 hrs followed by IL-6 induction by Western blot analysis; format: cell-based
Outline: (§1)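 Cells were serum-starved overnight and pretreated with compound for 2 h. They were then stimulated with IL-6. Lysates were immunoblotted for phospho-STAT3.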

[5] = target: Signal transducer and activator of transcription 3 (Homo sapiens) (UniProt P40763); assay: Inhibition of STAT3-mediated luciferase activity in human HeLa cells after 12 hrs by luminescence assay; format: cell-based
Outline: (§2)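 HeLa cells, which have constitutive STAT3, were transfected with a STAT3-dependent dual luciferase reporter. Reporter luminescence was measured after compound exposure. Values are mean ± SD of triplicate experiments and are compared with vehicle-treated control.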

[6] = target: Signal transducer and activator of transcription 3 (Homo sapiens) (UniProt P40763); assay: Inhibition of STAT3 phosphorylation at Y705 in human MCF7 cells after 12 hrs by Western blot analysis; format: cell-based
Outline: (§3)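 Cells were exposed for 12 h. Whole-cell lysates were immunoblotted with a Y705-phospho-STAT3-specific antibody and for total STAT3.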

[7] = target: Serine/threonine-protein kinase mTOR (Homo sapiens) (UniProt P42345); assay: Inhibition of mTOR phosphorylation in human MDA-MB-231 cells at 1 to 4 uM after 12 hrs by Western blot analysis; format: cell-based
[8] = target: Signal transducer and activator of transcription 3 (Homo sapiens) (UniProt P40763); assay: Inhibition of STAT3 phosphorylation at Y705 in human MDA-MB-231 cells after 12 hrs by Western blot analysis; format: cell-based; outline: as §3
[9] = target: Signal transducer and activator of transcription 3 (Homo sapiens) (UniProt P40763); assay: Inhibition of IL-6-induced STAT3 phosphorylation in overnight starved human MDA-MB-231 cells preincubated for 2 hrs followed by IL-6 induction by Western blot analysis; format: cell-based; outline: as §1
[10] = target: Signal transducer and activator of transcription 3 (Homo sapiens) (UniProt P40763); assay: Inhibition of STAT3 phosphorylation at Y705 in human MDA-MB-435S cells after 12 hrs by Western blot analysis; format: cell-based; outline: as §3
[11] = target: Proto-oncogene tyrosine-protein kinase Src (Homo sapiens) (UniProt P12931); assay: Inhibition of Src phosphorylation in human MDA-MB-231 cells at 1 to 4 uM after 12 hrs by Western blot analysis; format: cell-based
[12] = target: Signal transducer and activator of transcription 3 (Homo sapiens) (UniProt P40763); assay: Inhibition of STAT3-mediated luciferase activity in human HeLa cells at 2 uM after 12 hrs by luminescence assay relative to control; format: cell-based; outline: as §2
[13] = target: Signal transducer and activator of transcription 3 (Homo sapiens) (UniProt P40763); assay: Inhibition of STAT3-mediated luciferase activity in human HeLa cells at 4 uM after 12 hrs by luminescence assay relative to control; format: cell-based; outline: as §2
SMMC-7721 = assay: Cytotoxicity against human SMMC7721 cells assessed as growth inhibition after 48 hrs by MTT assay; format: functional, cell-based; conditions: SMMC-7721, 48 h
[14] = Cytotoxicity against human HL-7702 cells assessed as growth inhibition after 48 hrs by MTT assay; format: cell-based; conditions: L02, 48 h

Sequence of Signal transducer and activator of transcription 3 (Homo sapiens) (P40763 whole entry): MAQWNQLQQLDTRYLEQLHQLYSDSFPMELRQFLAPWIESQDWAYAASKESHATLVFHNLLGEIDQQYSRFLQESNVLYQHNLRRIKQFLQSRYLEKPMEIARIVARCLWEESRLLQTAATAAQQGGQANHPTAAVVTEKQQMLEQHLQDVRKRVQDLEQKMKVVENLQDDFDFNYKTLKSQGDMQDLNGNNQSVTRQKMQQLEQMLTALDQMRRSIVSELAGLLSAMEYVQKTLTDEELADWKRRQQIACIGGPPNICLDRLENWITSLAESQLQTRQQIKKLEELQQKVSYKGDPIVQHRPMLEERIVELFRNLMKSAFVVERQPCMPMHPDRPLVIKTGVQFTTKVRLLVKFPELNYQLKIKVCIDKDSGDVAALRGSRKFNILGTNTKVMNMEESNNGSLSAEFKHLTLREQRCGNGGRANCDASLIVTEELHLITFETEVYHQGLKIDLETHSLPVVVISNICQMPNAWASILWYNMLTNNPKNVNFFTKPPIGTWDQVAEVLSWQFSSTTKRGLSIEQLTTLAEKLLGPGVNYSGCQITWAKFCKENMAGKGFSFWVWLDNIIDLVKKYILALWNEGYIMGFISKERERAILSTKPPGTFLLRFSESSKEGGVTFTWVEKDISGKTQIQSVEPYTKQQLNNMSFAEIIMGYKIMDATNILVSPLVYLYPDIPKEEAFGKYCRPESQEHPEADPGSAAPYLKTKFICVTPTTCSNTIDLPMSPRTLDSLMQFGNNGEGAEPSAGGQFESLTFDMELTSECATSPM
Sequence of Mitogen-activated protein kinase; ERK1/ERK2 (Homo sapiens) (P27361 whole entry, looked up): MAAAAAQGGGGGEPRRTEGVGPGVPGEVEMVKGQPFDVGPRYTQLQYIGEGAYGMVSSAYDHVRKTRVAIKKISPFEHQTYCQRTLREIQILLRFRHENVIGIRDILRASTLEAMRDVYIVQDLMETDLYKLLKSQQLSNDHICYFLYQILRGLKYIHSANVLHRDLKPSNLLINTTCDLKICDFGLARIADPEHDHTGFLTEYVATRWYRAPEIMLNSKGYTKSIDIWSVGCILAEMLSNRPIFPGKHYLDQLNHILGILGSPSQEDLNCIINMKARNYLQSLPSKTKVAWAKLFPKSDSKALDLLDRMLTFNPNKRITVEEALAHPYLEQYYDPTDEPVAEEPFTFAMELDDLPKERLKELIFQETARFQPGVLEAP
Sequence of Mitogen-activated protein kinase; ERK1/ERK2 (Homo sapiens) (P28482 whole entry, looked up): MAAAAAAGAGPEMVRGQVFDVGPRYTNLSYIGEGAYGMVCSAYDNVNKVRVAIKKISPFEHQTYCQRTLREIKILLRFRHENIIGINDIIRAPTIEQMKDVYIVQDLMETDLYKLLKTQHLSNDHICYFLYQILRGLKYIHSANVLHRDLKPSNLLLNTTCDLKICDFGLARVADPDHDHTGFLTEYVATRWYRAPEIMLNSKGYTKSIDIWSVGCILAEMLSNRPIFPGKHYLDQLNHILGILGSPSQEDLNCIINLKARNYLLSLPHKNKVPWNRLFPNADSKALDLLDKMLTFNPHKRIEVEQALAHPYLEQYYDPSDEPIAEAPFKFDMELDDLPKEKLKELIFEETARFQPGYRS
Sequence of Proto-oncogene tyrosine-protein kinase Src (Homo sapiens) (P12931 2-536 limits assumed): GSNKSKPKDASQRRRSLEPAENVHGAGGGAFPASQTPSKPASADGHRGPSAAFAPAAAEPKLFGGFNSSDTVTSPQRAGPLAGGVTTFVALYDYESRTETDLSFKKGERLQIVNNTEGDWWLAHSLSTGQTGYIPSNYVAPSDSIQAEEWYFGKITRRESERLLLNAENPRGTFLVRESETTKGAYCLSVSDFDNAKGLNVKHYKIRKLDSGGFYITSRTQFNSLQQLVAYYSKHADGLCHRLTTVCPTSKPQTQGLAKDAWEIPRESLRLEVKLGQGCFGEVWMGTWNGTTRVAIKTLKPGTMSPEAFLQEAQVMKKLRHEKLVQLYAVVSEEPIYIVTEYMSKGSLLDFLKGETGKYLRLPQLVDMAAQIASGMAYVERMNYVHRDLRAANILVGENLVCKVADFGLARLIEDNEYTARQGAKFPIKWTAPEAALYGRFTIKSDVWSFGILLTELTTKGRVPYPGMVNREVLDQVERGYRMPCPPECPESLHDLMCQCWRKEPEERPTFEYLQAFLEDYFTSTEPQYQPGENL

SMILES | IC50 (DU-145) | IC50 (MDA-MB-231) | IC50 [1] | IC50 (A549) | IC50 (MCF7) | IC50 [2] | further results
Cc1ccc(OC(=O)C2=Cc3c(Br)cccc3S2(=O)=O)cc1 | > 15000 nM | > 15000 nM |  |  |  |  | 
O=C(Nc1cccc(Cl)c1)C1=Cc2c(Br)cccc2S1(=O)=O | 3390 nM | 2210 nM |  |  |  |  | 
Cc1ccc(NC(=O)C2=Cc3c(Br)cccc3S2(=O)=O)cc1 | 3030 nM | 2460 nM |  |  |  |  | 
O=C(Nc1ccc(Cl)cc1)C1=Cc2c(Br)cccc2S1(=O)=O | 6340 nM | 3780 nM |  |  |  |  | 
CC1CCCN(C(=O)C2=Cc3cc(Br)ccc3S2(=O)=O)C1 (stereo unspecified) | 1410 nM | 1070 nM | 2980 nM | 1940 nM | 1260 nM | 1370 nM | 
O=C(Nc1ccccc1)C1=Cc2cc(Br)ccc2S1(=O)=O | 2770 nM | 1720 nM |  |  |  |  | 
CN(C(=O)C1=Cc2cc(Br)ccc2S1(=O)=O)c1ccccc1 | 1260 nM | 880 nM | 4380 nM | 2080 nM | 1130 nM | 950 nM | 
O=C(C1=Cc2cc(Br)ccc2S1(=O)=O)N1CCCCC1 |  |  |  |  |  |  | inhibition [3]: inactive; inhibition [4]: Active; inhibition [5]: Dose-dependent effect; inhibition [6]: Dose-dependent effect; inhibition [7]: inactive; inhibition [8]: Dose-dependent effect; inhibition [9]: Dose-dependent effect; inhibition [10]: Dose-dependent effect; inhibition [11]: inactive; inhibition [12]: 14%; inhibition [13]: 48%
CC(C)NC(=O)C1=Cc2cc(Br)ccc2S1(=O)=O | 2170 nM | 1090 nM | 5050 nM | 2970 nM | 1240 nM | 930 nM | IC50 (SMMC-7721): 2400 nM; IC50 [14]: 15000 nM
CC(C)(C)NC(=O)C1=Cc2cc(Br)ccc2S1(=O)=O | 1350 nM | 1340 nM | 3340 nM | 2850 nM | 1270 nM | 820 nM | 
CCCCNC(=O)C1=Cc2cc(Br)ccc2S1(=O)=O | 3860 nM | 2310 nM |  |  |  |  | 
O=C(Nc1ccccc1)C1=Cc2c(Br)cccc2S1(=O)=O | 2640 nM | 1740 nM | 6670 nM | 4090 nM | 1730 nM | 1390 nM | IC50 (SMMC-7721): 2400 nM; IC50 [14]: 15000 nM
O=C(Nc1ccccc1)C1=Cc2cc(NC(=O)c3ccccc3)ccc2S1(=O)=O | 6210 nM | 3210 nM |  |  |  |  | 
CCN(CC)C(=O)C1=Cc2cc(Br)ccc2S1(=O)=O | 1460 nM | 1670 nM | 1940 nM | 1580 nM | 890 nM | 1540 nM | 
O=[N+]([O-])c1ccc2c(c1)S(=O)(=O)C=C2 | 2500 nM | 1560 nM | 2900 nM | 2500 nM | 2160 nM | 1870 nM | inhibition [6]: Active; inhibition [8]: Active; inhibition [10]: Active; inhibition [13]: 36%
CC1CCCCN1C(=O)C1=Cc2cc(Br)ccc2S1(=O)=O (stereo unspecified) | 980 nM | 950 nM | 2140 nM | 1300 nM | 990 nM | 980 nM | 
O=C(Nc1ccccc1)C1=Cc2cc([N+](=O)[O-])ccc2S1(=O)=O | 5190 nM | 3040 nM |  |  |  |  | 
O=C(C1=Cc2cc(Br)ccc2S1(=O)=O)N1CCCC1 | 1540 nM | 1270 nM | 3470 nM | 3470 nM | 1380 nM | 940 nM | 
O=C(Nc1ccccc1)C1=Cc2ccc(Br)cc2S1(=O)=O | 2660 nM | 1840 nM |  |  |  |  | 
O=C(NC1CCCCC1)C1=Cc2cc(Br)ccc2S1(=O)=O | 5730 nM | 5730 nM |  |  |  |  | 
O=C(C1=Cc2cc(Br)ccc2S1(=O)=O)N1CCOCC1 | 1910 nM | 1040 nM | 3950 nM | 2310 nM | 1050 nM | 800 nM | 
O=C(Nc1ccc2c(c1)C=C(C(=O)N1CCCCC1)S2(=O)=O)c1ccccc1 | 2070 nM | 1680 nM |  |  |  |  | 
